Test [1] concerns the target T1, DNA topoisomerase 1 (Homo sapiens) (UniProt P11387).
T1 sequence (whole entry): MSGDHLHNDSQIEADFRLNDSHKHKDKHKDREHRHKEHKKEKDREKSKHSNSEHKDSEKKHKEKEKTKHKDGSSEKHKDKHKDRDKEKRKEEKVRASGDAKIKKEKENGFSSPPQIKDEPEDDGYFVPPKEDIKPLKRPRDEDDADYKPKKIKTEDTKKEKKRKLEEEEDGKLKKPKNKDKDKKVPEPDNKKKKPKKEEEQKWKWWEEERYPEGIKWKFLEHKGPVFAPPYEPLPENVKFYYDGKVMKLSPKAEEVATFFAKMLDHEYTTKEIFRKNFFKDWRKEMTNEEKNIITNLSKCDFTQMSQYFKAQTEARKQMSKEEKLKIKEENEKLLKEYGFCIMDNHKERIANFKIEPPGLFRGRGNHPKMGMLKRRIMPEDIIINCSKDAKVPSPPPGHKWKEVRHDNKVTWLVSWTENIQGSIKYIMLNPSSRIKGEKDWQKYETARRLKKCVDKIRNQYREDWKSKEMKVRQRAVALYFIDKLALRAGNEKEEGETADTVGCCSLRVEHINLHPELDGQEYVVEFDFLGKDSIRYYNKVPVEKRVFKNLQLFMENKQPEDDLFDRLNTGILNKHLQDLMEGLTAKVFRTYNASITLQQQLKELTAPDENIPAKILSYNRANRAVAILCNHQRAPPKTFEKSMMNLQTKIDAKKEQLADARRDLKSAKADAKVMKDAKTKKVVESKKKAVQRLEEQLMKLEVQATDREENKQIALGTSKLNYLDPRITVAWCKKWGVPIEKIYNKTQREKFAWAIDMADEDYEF
Briefly: Inhibition of recombinant topoisomerase 1 (unknown origin) assessed as DNA cleavage using 3'-[32P]-labeled 117-bp DNA oligonucleotide at 1 uM by PAGE assay. Also on record: Activity: scale not given: the % may be the effect or the level left. An outline of the steps: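 Approx. 2 nM 3′-[³²P]-labeled double-stranded DNA incubated with recombinant Top1 and compound at 0.1, 1, 10 or 100 μM for 20 min at 25 °C. Stopped with 0.5% SDS and run on a denaturing gel. […] Run twice.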

Test [2] is described as follows: Growth inhibition of human NCI60 cells assessed as cell growth at 10 uM. Conditions: read-out: Activity. The class given is functional. An outline of the steps:
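NCI-60 single-dose screen at 10 μM across ~60 human cancer cell lines. Reported as growth percent relative to vehicle-treated control, averaged over all lines tested as a mean growth percent.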

For another test, the system named is MCF7. Briefly: Growth inhibition of human MCF7 cells by five-dose growth inhibition assay. The format is functional.
For the next test, the system named is HOP-62. Description: Growth inhibition of human HOP62 cells by five-dose growth inhibition assay. The format is functional.
The subject of another test is HCT-116. Briefly: Growth inhibition of human HCT116 cells by five-dose growth inhibition assay. The format is functional.
The nature of test [3]: Growth inhibition of human SF539 cells by five-dose growth inhibition assay. The class given is functional. Conditions: SF-539.
The next test has as its system UACC-62. Description: Growth inhibition of human UACC62 cells by five-dose growth inhibition assay. The format is functional.
Another test has as its system OVCAR-3. Description: Growth inhibition of human OVCAR3 cells by five-dose growth inhibition assay. The format is functional.
The next test has as its system SN12C. Description: Growth inhibition of human SN12C cells by five-dose growth inhibition assay. The format is functional.
The next test concerns DU-145. Description: Growth inhibition of human DU145 cells by five-dose growth inhibition assay. The class given is functional.

As for `O=C1c2ccccc2-c2c1c1ccncc1c(=O)n2CCCn1ccnc1`, in test [1], the Activity was 20%. Moreover, the growth at 10 µM in [2] is 47.5%.
Broadly, the GI50 is the concentration giving 50% growth inhibition. In the case of `O=C1c2ccccc2-c2c1c1ccc([N+](=O)[O-])cc1c(=O)n2CCCn1ccnc1`, in test [1], the Activity was found to be 100%. In addition, the concentration for 50% growth inhibition (GI50) in the test on MCF7 came to 2170 nM.
`O=C1c2ccccc2-c2c1c1ccc(C(F)(F)F)cc1c(=O)n2CCCn1ccnc1`: the Activity in [1] worked out at 20%. Besides, the growth at 10 µM in [2] came out at 6.57%. The concentration for 50% growth inhibition (GI50) with HOP-62 was 407 nM; in the test with HCT-116 it was 646 nM; in [3] it was 1290 nM; with UACC-62, 537 nM; in the test on OVCAR-3, 1510 nM; in the test on SN12C it was 1780 nM. Besides, the values for the concentration for 50% growth inhibition (GI50) in the test with DU-145 and with MCF7 were 1100 nM and 257 nM, respectively.
As for `O=C1c2ccccc2-c2c1c1ccc([N+](=O)[O-])cc1c(=O)n2C[C@H](O)CO`, the Activity in test [1] was 100%.
Turning to `CS(=O)(=O)c1ccc2c3c(n(C[C@H](O)CO)c(=O)c2c1)-c1ccccc1C3=O`, the Activity in [1] came out at 50%. Further, the growth at 10 µM in test [2] worked out at 96.7%.
In the same order, the values of `O=C1c2ccccc2-c2c1c1ccc(C(F)(F)F)cc1c(=O)n2C[C@H](O)CO` are 20% and 52.2%.
As to `O=C1c2ccccc2-c2c1c1cc(C(F)(F)F)ccc1c(=O)n2CCCn1ccnc1`, the Activity in test [1] was determined as 20%. Also, the growth at 10 µM in [2] was 49.3%.
As for `O=C1c2ccccc2-c2c1c1cc(C(F)(F)F)ccc1c(=O)n2C[C@H](O)CO`, the Activity in [1] came out at 20%. Further, the growth at 10 µM in test [2] stood at 82.7%.
Consider `CN(C)CCCn1c2c(c3ccncc3c1=O)C(=O)c1ccccc1-2`, for which, in [1], the Activity turned out to be 50%. In addition, the GI50 was found to be 708 nM in test [3], 955 nM with SN12C, 977 nM in the test on DU-145 and 331 nM in the test on MCF7.
On to `CSc1ccc2c3c(n(C[C@H](O)CO)c(=O)c2c1)-c1ccccc1C3=O`, for which the Activity in test [1] was 20%. For the same compound, in test [2], the growth at 10 µM amounted to 39.7%. Besides, the 50% growth inhibitory concentration (GI50) in the test on HOP-62 turned out to be 1820 nM; with HCT-116, 741 nM; in test [3], 2340 nM; in the test with UACC-62 it was 1380 nM; with OVCAR-3, 4370 nM; in the test with SN12C, 1950 nM. Further, the 50% growth inhibitory concentration (GI50) in the test on DU-145 is 2510 nM; with MCF7, 427 nM.
As to `N#Cc1ccc2c3c(n(C[C@H](O)CO)c(=O)c2c1)-c1ccccc1C3=O`, the Activity in test [1] came to 20%. The growth at 10 µM in test [2] stood at 42.6%.
Consider `O=C1c2ccccc2-c2c1c1ccc(F)cc1c(=O)n2C[C@H](O)CO`, for which the Activity in [1] is 50%. Moreover, in test [2], the growth at 10 µM was determined as 61.1%.
Consider `COC(=O)c1ccc2c3c(n(CCCN4CCOCC4)c(=O)c2c1)-c1ccccc1C3=O`, for which the Activity in test [1] stood at 20%. Moreover, in test [2], the growth at 10 µM came to 87.5%.
Consider `CC[C@@]1(O)C(=O)OCc2c1cc1n(c2=O)Cc2cc3c(CN(C)C)c(O)ccc3nc2-1` [TOPOTECAN], for which, in [1], the Activity stood at 100%. In addition, the GI50 in the test with HCT-116 was found to be 30 nM; in test [3] it was 10 nM; in the test with SN12C it was 20 nM.
With `O=C1c2ccccc2-c2c1c1ccc(Br)cc1c(=O)n2C[C@H](O)CO`, in [1], the Activity was found to be 50%. The growth at 10 µM in test [2] is 46.8%.
Regarding `N#Cc1ccc2c3c(n(CCCN4CCOCC4)c(=O)c2c1)-c1ccccc1C3=O`, the Activity in test [1] worked out at 50%. For the same compound, the growth at 10 µM in test [2] turned out to be 102%.
For `O=C1c2ccccc2-c2c1c1ccc([N+](=O)[O-])cc1c(=O)n2CCCN1CCOCC1`, in [1], the Activity worked out at 70%.
For `CSc1ccc2c3c(n(CCCn4ccnc4)c(=O)c2c1)-c1ccccc1C3=O`, in test [1], the Activity stood at 20%. For the same compound, the growth at 10 µM in test [2] was 42.6%.
The like results for `CS(=O)(=O)c1ccc2c3c(n(CCCn4ccnc4)c(=O)c2c1)-c1ccccc1C3=O` were, in that order, 50% and 59.4%.
In the same order, the values of `O=C1c2ccccc2-c2c1c1ccc(Br)cc1c(=O)n2CCCN1CCOCC1` are 75% and 84%.

For the origin of these results see ChEMBL document CHEMBL3580647, “Discovery of potent indenoisoquinoline topoisomerase I poisons lacking the 3-nitro toxicophore” (J Med Chem, 2015).
